Publication PMC7680388 (Cell chemical biology, 2020)
Read-outs that look alike come from different tables or passages of the source. Values belong to the molecule of their own block, whether it stands above or below them.

What was measured:
26S proteasome = assay: Deubiquitylase activity of purified 26S proteasome; format: biochemical, human; settings: KDT-11 10 μM; b-AP15 1 μM; 1 nM purified 26S proteasome, 5 mM ATP; biological triplicate; Fig. 2F
solid tumors = settings: ref Huang et al., 2014; cited from earlier work
MM.1R cells = assay: Apoptosis flow cytometry; format: cell-based, Homo sapiens
Method in brief: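 MM.1R cells were treated with test compound (10 μM) or vehicle (0.1% DMSO) for 8, 16 and 24 h. Cells were washed twice in cold DPBS and resuspended in cold Annexin V buffer (HEPES, EDTA, CaCl2) with 5 μg/mL Annexin V-510 and 50 μg/mL PI. They were held 15 min at room temperature in the dark, then run by flow cytometry (violet/blue lasers). Annexin V+/PI− cells were scored apoptotic; three biological replicates.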

Rpn13 [1] = target: T1, Rpn13 (Homo sapiens, UniProt Q16186); settings: two different cancer cell lines, ref Dickson, et al., submitted, cited from earlier work
T1 sequence (Q16186 whole entry): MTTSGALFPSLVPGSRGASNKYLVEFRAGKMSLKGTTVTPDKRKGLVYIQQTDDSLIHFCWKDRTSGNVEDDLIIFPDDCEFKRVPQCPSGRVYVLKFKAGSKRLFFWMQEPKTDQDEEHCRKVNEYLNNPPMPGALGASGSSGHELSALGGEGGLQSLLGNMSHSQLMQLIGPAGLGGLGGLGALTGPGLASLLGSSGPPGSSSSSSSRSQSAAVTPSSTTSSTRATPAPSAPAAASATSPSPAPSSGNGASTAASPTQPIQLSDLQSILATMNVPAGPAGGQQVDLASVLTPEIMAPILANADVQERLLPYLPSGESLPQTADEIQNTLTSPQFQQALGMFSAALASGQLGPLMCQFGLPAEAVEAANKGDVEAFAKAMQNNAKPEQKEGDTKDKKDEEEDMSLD

[2] = tested on: cancer (in cellulo and in vivo); settings: ref Anchoori et al., 2013; cited from earlier work
Rpn13 [3] = target: T1, Rpn13; settings: ref Anchoori et al., 2013; cited from earlier work

effect on rate of Ub-AMC hydrolysis by 26S proteasome (26S proteasome): greater inhibition
SMILES: C=CC(=O)N1C/C(=C\c2ccc([N+](=O)[O-])cc2)C(=O)/C(=C/c2ccc([N+](=O)[O-])cc2)C1 [b-AP15]

SMILES: CC(C)C[C@H](NC(=O)[C@H](Cc1ccccc1)NC(=O)c1cnccn1)B(O)O [Bortezomib]
dose-limiting toxicity (solid tumors): dose-limiting toxicity
efficacy as a single agent in solid tumors (solid tumors): unsuccessful as a single agent to treat solid tumors
induction of apoptosis and cell death, Annexin V/PI staining (MM.1R cells; 8, 16 and 24 hours): induces apoptosis and cell death rapidly
cells both Annexin V- and PI-positive (MM.1R cells; 16 hours, KDT-11 10 μM (Fig. 4), Bortezomib Supplementary Figure 4): ≈ 85%

SMILES: Cl.N[C@@H](Cc1ccccc1)C(=O)N1C/C(=C/c2ccc(Cl)c(Cl)c2)C(=O)/C(=C\c2ccc(Cl)c(Cl)c2)C1 [RA190]
engagement of Rpn13 in cellulo (Rpn13 [1]): Rpn13 is not engaged by this compound in cellulo
engagement of Rpn13 in cellulo (Rpn13 [1]; listed as RA-190): does not engage Rpn13 in cells
anti-cancer activity in cellulo and in vivo [2]: displays interesting anti-cancer activity in cellulo and in vivo
engagement of Rpn13 in vitro (Rpn13 [3]): engages Rpn13 selectively in vitro
